Measured values: publication PMC10957407 (Food Chemistry: X, 2024)
Values after ≈ are worked out from the molar mass of the structure shown.

Key:
1-F12 = assay: icELISA with mAb 1-F12; assay type: binding, Balb/c mice
Method in brief: (§1)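 Ascites-derived mAbs (caprylic acid–ammonium sulfate purified) from female Balb/c mice immunized with hapten–BSA. Plates coated with hapten–OVA in carbonate buffer (0.5 mol L−1, pH 9.6), blocked with 5% skim milk, washed with PBST, and detected with goat anti-mouse IgG-HRP; reaction stopped with 2 mol L−1 H2SO4. Analyte stocks (1 mg/mL, 70% methanol) were diluted in 10% methanol-PBS. IC50 values were fitted, and cross-reactivity was calculated for capsaicinoids, gingerol derivatives and eight other compounds.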

5-3H1 = assay: icELISA with mAb 5-3H1; assay type: binding
3-LD3 = assay: icELISA with mAb 3-LD3; assay type: binding
5-D8 = assay: icELISA with mAb 5-D8; assay type: binding
6-AT6 = assay: icELISA with mAb 6-AT6; assay type: binding
2-LD2 = assay: icELISA with mAb 2-LD2; assay type: binding
4-AT4 = assay: icELISA with mAb 4-AT4; assay type: binding
1-G12 = assay: icELISA with mAb 1-G12; assay type: binding, Balb/c mice
Method in brief: as §1

1-D6 = assay: icELISA with mAb 1-D6; assay type: binding, Balb/c mice
Method in brief: as §1

Work on CCCCC[C@H](O)CC(=O)CCc1ccc(O)c(OC)c1 [Hapten 6-GG, 6-gingerol] yielded an IC50 (1-F12; coating antigen Hapten 1-OVA, mAb 1-F12) of 0.50623 µg/mL (≈ 1.72 µM), an IC50 (1-F12; coating antigen Hapten 2-OVA, mAb 1-F12) greater than 4 µg/mL and an IC50 (1-F12; coating antigen Hapten 3-OVA, mAb 1-F12) greater than 4 µg/mL. The IC50 (1-F12; coating antigen Hapten 4-OVA, mAb 1-F12) was 0.40126 µg/mL (≈ 1.36 µM), the IC50 (1-F12; coating antigen Hapten 5-OVA, mAb 1-F12 (optimal combination)) was 0.12283 µg/mL and the IC50 (1-F12; coating antigen Hapten 6-OVA, mAb 1-F12) was 0.63169 µg/mL (≈ 2.15 µM). For the same compound, the IC50 (1-F12; mAb 1-F12, specific evaluation (Table 1, Fig. 3B)) was 0.50623 µg/mL (≈ 1.72 µM), the CR (1-F12; mAb 1-F12, CR%=IC50 6-GG/IC50 test compound x100%) was 100.00% and the IC50 (5-3H1; coating antigen Hapten 1-OVA) was 0.03897 µg/mL (≈ 0.132 µM). For the same compound, the IC50 (5-3H1; coating antigen Hapten 2-OVA) was greater than 4 µg/mL, the IC50 (5-3H1; coating antigen Hapten 3-OVA) was greater than 4 µg/mL and the IC50 (5-3H1; coating antigen Hapten 4-OVA) was 1.06282 µg/mL (≈ 3.61 µM). The IC50 (5-3H1; coating antigen Hapten 5-OVA) was 0.67041 µg/mL (≈ 2.28 µM), the IC50 (3-LD3; coating antigen Hapten 2-OVA) was 1.82165 µg/mL (≈ 6.19 µM) and the IC50 (3-LD3; coating antigen Hapten 3-OVA) was 2.18232 µg/mL (≈ 7.41 µM). For the same compound, the IC50 (3-LD3; coating antigen Hapten 4-OVA) was 0.27108 µg/mL (≈ 0.921 µM), the IC50 (5-D8; coating antigen Hapten 1-OVA) was 0.02328 µg/mL (≈ 0.0791 µM) and the IC50 (5-D8; coating antigen Hapten 2-OVA) was greater than 4 µg/mL. The IC50 (5-D8; coating antigen Hapten 3-OVA) was greater than 4 µg/mL, the IC50 (5-D8; coating antigen Hapten 4-OVA) was 1.03007 µg/mL (≈ 3.5 µM) and the IC50 (5-D8; coating antigen Hapten 5-OVA) was 1.03651 µg/mL (≈ 3.52 µM). It also gave an IC50 (6-AT6; coating antigen Hapten 1-OVA) greater than 4 µg/mL, an IC50 (6-AT6; coating antigen Hapten 2-OVA) greater than 4 µg/mL and an IC50 (6-AT6; coating antigen Hapten 3-OVA) greater than 4 µg/mL. For the same compound, the IC50 (6-AT6; coating antigen Hapten 4-OVA) was greater than 4 µg/mL, the IC50 (6-AT6; coating antigen Hapten 5-OVA) was 0.42562 µg/mL (≈ 1.45 µM) and the IC50 (6-AT6; coating antigen Hapten 6-OVA) was greater than 4 µg/mL. The IC50 (2-LD2; coating antigen Hapten 1-OVA) was 0.02479 µg/mL (≈ 0.0842 µM), the IC50 (2-LD2; coating antigen Hapten 2-OVA) was 1.43616 µg/mL (≈ 4.88 µM) and the IC50 (2-LD2; coating antigen Hapten 3-OVA) was 0.00178 µg/mL (≈ 0.00605 µM). For the same compound, the IC50 (2-LD2; coating antigen Hapten 4-OVA) was 0.00101 µg/mL (≈ 0.00343 µM), the IC50 (4-AT4; coating antigen Hapten 1-OVA) was 0.00493 µg/mL (≈ 0.0167 µM) and the IC50 (4-AT4; coating antigen Hapten 2-OVA) was greater than 4 µg/mL. It also gave an IC50 (4-AT4; coating antigen Hapten 3-OVA) greater than 4 µg/mL, an IC50 (4-AT4; coating antigen Hapten 4-OVA) greater than 4 µg/mL and an IC50 (4-AT4; coating antigen Hapten 5-OVA) of 0.48165 µg/mL (≈ 1.64 µM). For the same compound, the IC50 (1-G12; coating antigen Hapten 1-OVA, mAb 1-G12) was 0.56059 µg/mL (≈ 1.9 µM), the IC50 (1-G12; coating antigen Hapten 2-OVA, mAb 1-G12) was greater than 4 µg/mL and the IC50 (1-G12; coating antigen Hapten 3-OVA, mAb 1-G12) was greater than 4 µg/mL. The IC50 (1-G12; coating antigen Hapten 4-OVA, mAb 1-G12) was 0.41084 µg/mL (≈ 1.4 µM), the IC50 (1-G12; coating antigen Hapten 5-OVA, mAb 1-G12) was 0.19553 µg/mL (≈ 0.664 µM) and the IC50 (1-G12; coating antigen Hapten 6-OVA, mAb 1-G12) was 0.28444 µg/mL (≈ 0.966 µM). The IC50 (1-G12; mAb 1-G12, specific evaluation (Table 1, Fig. 3D)) was 0.56059 µg/mL (≈ 1.9 µM), the CR (1-G12; mAb 1-G12, CR%=IC50 6-GG/IC50 test compound x100%) was 100.00% and the IC50 (1-D6; coating antigen Hapten 1-OVA, mAb 1-D6) was 0.05917 µg/mL (≈ 0.201 µM). The IC50 (1-D6; coating antigen Hapten 2-OVA, mAb 1-D6) was 1.14733 µg/mL (≈ 3.9 µM), the IC50 (1-D6; coating antigen Hapten 3-OVA, mAb 1-D6) was 0.02778 µg/mL (≈ 0.0944 µM) and the IC50 (1-D6; coating antigen Hapten 4-OVA, mAb 1-D6) was 0.29753 µg/mL (≈ 1.01 µM). It also gave an IC50 (1-D6; coating antigen Hapten 5-OVA, mAb 1-D6) of 0.13286 µg/mL (≈ 0.451 µM), an IC50 (1-D6; coating antigen Hapten 6-OVA, mAb 1-D6) of 0.15056 µg/mL (≈ 0.511 µM) and an IC50 (1-D6; mAb 1-D6, specific evaluation (Table 1, Fig. 3C)) of 0.05917 µg/mL (≈ 0.201 µM). For the same compound, the CR (1-D6; mAb 1-D6, CR%=IC50 6-GG/IC50 test compound x100%) was 100.00%.
